Here are results for 13 compounds from ChEMBL document CHEMBL1122659, “Synthesis of some phosphonates with antiherpetic activity” (1984).

Each structure is given as a SMILES string. Converted amounts (≈) assume the structure as drawn. The source made the active and inactive calls. No cut-off for these calls is given here.

The nature of experiment [1]: In vitro ability to inhibit the herpes HSV-2 virus. The class given is functional, herpes simplex virus. The settings on record: Oryctolagus cuniculus.
Experiment [2] is filed under the species Oryctolagus cuniculus. Nature of the experiment: In vitro ability to inhibit the herpes HSV-2 virus; Inactive. The class given is functional, organism-based. The settings on record: herpes simplex virus.
The species entered for experiment [3] is Cavia porcellus. Nature of the experiment: Effect on the growth of Herpes simplex Type 1 on the skin of Guinea pigs infected intradermally on day 4 at 5 % concentration. The class given is functional. Put shortly: (§1)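 Guinea pigs (Hartley, 350–400 g) were infected intradermally on an epilated flank with undiluted HSV-1 AA strain and treated with topical cream. Supernatants of lesion skin scrapings were diluted 10⁻¹ to 10⁻⁸ and titered by plaque assay on BSC-1 monolayers in triplicate: 1 h adsorption at 37 °C, agarose overlay, 4 days at 37 °C, formalin fixation, crystal violet staining, plaques counted.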

Experiment [4] is filed under the species Cavia porcellus. Nature of the experiment: Effect on the growth of Herpes simplex Type 1 on the skin of Guinea pigs infected intradermally on day 1 at 5% concentration. The class given is functional. The method in brief:
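Guinea pigs were infected intradermally with HSV-1 on an epilated flank and treated topically with cream. Virus in skin-scraping supernatants was titered by plaque assay on BSC-1 monolayers. Dilutions of 10⁻¹ to 10⁻⁸ in Eagle's medium with 2% FCS were plated in triplicate and adsorbed 1 h at 37 °C. An agarose overlay followed, with 4 days' incubation, formalin fixation, crystal violet staining and plaque counting.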

The species named for experiment [5] is Cavia porcellus. Nature of the experiment: Effect on the development of Herpetic vesicles in Guinea pigs infected intradermally with Herpes virus Hominis, Type 1,AA strain on day 4 at 5 % concentration. The class given is functional. Put shortly:
(§2)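 Albino Hartley guinea pigs (350–400 g) were infected intradermally with 0.05 mL undiluted HSV-1 AA strain, delivered by vaccination gun into a 12 mm marked area on an epilated flank. Topical cream treatment followed. Vesicle development was scored daily.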

Experiment [6] is filed under the species Cavia porcellus. Nature of the experiment: Effect on the development of Herpetic vesicles in Guinea pigs infected intradermally with Herpes virus Hominis, Type 1,AA strain on day 2 at 5 % concentration. The class given is functional. Put shortly: as §2
Experiment [7] is filed under the species Cavia porcellus. Nature of the experiment: Effect on the growth of Herpes simplex Type 1 on the skin of Guinea pigs infected intradermally on day 2 at 5 % concentration. The class given is functional. The method in brief: as §1
For experiment [8], the species on record is Cavia porcellus. Nature of the experiment: Effect on the development of Herpetic vesicles in Guinea pigs infected intradermally with Herpes virus Hominis, Type 1,AA strain on day 1 at 5% concentration. The class given is functional. Put shortly: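 Hartley albino guinea pigs (350–400 g) were infected with undiluted HSV-1 AA strain, 0.05 mL placed in a 12-mm circle on an epilated flank and given intradermally by vaccination gun. Test article was a topical cream, with treatment starting 24 h postinfection. Mean vesicle score was recorded on days 1–5 against placebo and nonmedicated groups.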

The species entered for experiment [9] is Cavia porcellus. Nature of the experiment: Effect on the growth of Herpes simplex Type 1 on the skin of Guinea pigs infected intradermally on day 3 at 5 % concentration. The class given is functional. The method in brief: as §1

As to `CCOP(=O)(OCC)C(CCCCc1ccc(OC)cc1)C(C)=O` (centres undefined), the MIC in experiment [1] amounted to 25 µg/mL (≈ 70.1 µM). In the case of `COc1ccc(OCCCCCCP(=O)(O)O)c(Cl)c1`, the MIC entry in [2] is “inactive”. As to `CCOP(=O)(OCC)C(CCCCCCCOc1ccc(OC)cc1Cl)C(C)=O` (centres undefined), the MIC in experiment [1] came to 6 µg/mL (≈ 13.4 µM).

As for `CCOP(=O)(CCCOc1ccc(OC)cc1Cl)OCC`, the MIC entry in [2] was “inactive”. In experiment [1], `CCOP(=O)(CCCCCCOc1c(Cl)cccc1Cl)OCC` showed an MIC of 12 µg/mL (≈ 31.3 µM). Still for that read-out and setting: as for `CCOP(=O)(OCC)C(CCCCOc1ccc(OC)cc1Cl)C(C)=O` (centres undefined), the figure is 12 µg/mL (≈ 29.5 µM). `CCOP(=O)(CCCCCCCOc1ccc(OC)cc1Cl)OCC`: the MIC result in [2] is “inactive”. `Nc1nc2c(ncn2COCCO)c(=O)[nH]1` [ACYCLOVIR]: the Log geometric mean in experiment [3] was 2.13 pfu mg-1; in experiment [4] it was 4.3 pfu mg-1; in experiment [7], 4.09 pfu mg-1; in [9] it was 3.31 pfu mg-1. In addition, the figures for the Mean vesicle score in experiment [5], in experiment [6] and in [8] were 1, 0.83 and 0.58, respectively. `CCOP(=O)(CCCCOc1ccc(OC)cc1Cl)OCC`: in [2], the MIC entry is “inactive”. Compound `CCCOP(=O)(CCCCCCOc1ccc(OC)cc1Cl)OCCC` registered an MIC in experiment [1] of 6 µg/mL (≈ 14.7 µM). Regarding `CCOP(=O)(CCCCCCOc1ccc(C(=O)O)cc1)OCC`, the MIC result in experiment [2] was “inactive”. Turning to `CCOP(=O)(OCC)C(CCCCCCOc1ccc(OC)cc1Cl)C(C)=O` (centres undefined), in [1], the MIC is 6 µg/mL (≈ 13.8 µM). Consider `CCOP(=O)(CCCCCCOc1c(OC)cccc1OC)OCC`, for which the MIC entry in experiment [2] is “inactive”.
